This passage reports Activity and fold change (FC) results from ChEMBL document CHEMBL1151442, “Genetic and phenotypic identification of fusidic acid-resistant mutants with the small-colony-variant phenotype in Staphylococcus aureus” (2007).

Common to all, as to type: functional
Assay [1] has as its system Staphylococcus aureus. Nature of the assay: Antibacterial activity against fusidic acid-resistant Staphylococcus aureus AH201 harboring Gly452Cys mutation in fusA after 18 to 24 hrs by Etest strip assay. In outline:
(§1)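 Mutants of lab strain 8325-4 were selected on LA with FA 2 μg/ml for 48 h at 37°C and purified on selective medium. For the MIC, one colony was suspended in 0.9% NaCl to 0.5 McFarland and swabbed onto Mueller-Hinton agar. An Etest strip was applied and plates were incubated at 37°C for 18–24 h until the lawn was evident.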

Assay [2] relates to Staphylococcus aureus. Nature of the assay: Antibacterial activity against fusidic acid-resistant Staphylococcus aureus AH196 harboring Pro406Leu mutation in fusA gene after 18 to 24 hrs by Etest strip assay. In outline:
as §1

For assay [3], the system named is Staphylococcus aureus. Nature of the assay: Ratio of MIC for kanamycin-resistant Staphylococcus aureus harboring mutations in FusE gene to MIC for wild type kanamycin-susceptible Staphylococcus aureus AH001.
Assay [4] concerns Staphylococcus aureus. Nature of the assay: Antibacterial activity against fusidic acid-resistant Staphylococcus aureus AH207 harboring Thr385Asn mutation in fusA gene after 18 to 24 hrs by Etest strip assay. In a few lines:
as §1

The test system of assay [5] is Staphylococcus aureus. Nature of the assay: Antibacterial activity against fusidic acid-resistant Staphylococcus aureus AH206 harboring Arg464Ser mutation in fusA gene after 18 to 24 hrs by Etest strip assay. In outline:
as §1

In assay [6] the test system is Staphylococcus aureus. Nature of the assay: Antibacterial activity against fusidic acid-resistant Staphylococcus aureus AH197 harboring Leu456Phe mutation in fusA gene after 18 to 24 hrs by Etest strip assay. In a few lines:
as §1

In assay [7] the test system is Staphylococcus aureus. Put plainly: Antibacterial activity against fusidic acid-resistant Staphylococcus aureus AH194 harboring Pro404Leu mutation in fusA gene after 18 to 24 hrs by Etest strip assay. In a few lines:
as §1

The subject of assay [8] is Staphylococcus aureus. Put plainly: Ratio of MIC for kanamycin-resistant Staphylococcus aureus harboring mutations in FusA gene to MIC for wild type kanamycin-susceptible Staphylococcus aureus AH001.
Assay [9] concerns Staphylococcus aureus. Nature of the assay: Antibacterial activity against fusidic acid-resistant Staphylococcus aureus AH198 harboring Gly452Ser mutation in fusA gene after 18 to 24 hrs by Etest strip assay. In a few lines: as §1
Assay [10] concerns Staphylococcus aureus. Put plainly: Antibacterial activity against fusidic acid-resistant Staphylococcus aureus AH190 harboring Arg464His mutation in fusA gene after 18 to 24 hrs by Etest strip assay. In outline:
as §1

For assay [11], the system named is Staphylococcus aureus. Put plainly: Antibacterial activity against fusidic acid-resistant Staphylococcus aureus AH187 harboring His457Tyr mutation in fusA gene after 18 to 24 hrs by Etest strip assay. In a few lines: as §1

Active and inactive are the calls of the source. The rule behind the calls is not given here.

For GENTAMICIN, the outcome in the assay with Staphylococcus aureus [1], with Staphylococcus aureus [2], in the assay on Staphylococcus aureus [4], in the assay with Staphylococcus aureus [5], in the assay on Staphylococcus aureus [6] and in the assay with Staphylococcus aureus [7] was Active. Also, the outcome in the assay with Staphylococcus aureus [9], in the assay with Staphylococcus aureus [10] and in the assay with Staphylococcus aureus [11] was Active. For the same sequence, the fold change (FC) with Staphylococcus aureus [3] and with Staphylococcus aureus [8] was 4 each time.
